Test results taken from ChEMBL document CHEMBL4196247, “Coumarinolignoids and Taraxerane Triterpenoids from Sapium discolor and Their Inhibitory Potential on Microglial Nitric Oxide Production” (J Nat Prod, 2018).

Experiments:
BV-2 [1] = assay: Antineuroinflammatory activity in mouse BV2 cells assessed as inhibition of LPS-induced nitric oxide production measured after 24 hrs by Griess assay; type: functional, cell-based; conditions: BV-2, 24 h
How it was run: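 BV-2 microglia; minocycline served as the positive control, and IC50 values were reported.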

BV-2 [2] = assay: Cytotoxicity against mouse BV2 cells assessed as reduction in cell viability at 1 to 100 uM after 24 hrs by MTT assay; type: cell-based; conditions: bv-2, 24 h
How it was run: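 BV-2 viability was read by MTT at 1, 10, 30 and 100 μM in parallel with the NO-release test, to exclude NO drops caused by lost viability.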

Structure (SMILES)	IC50 (BV-2 [1])	Activity (BV-2 [2])
CC1(C)CC[C@]2(C(=O)O)CC=C3[C@]4(C)CC[C@H]5C(C)(C)[C@@H](O)CC[C@]5(C)[C@H]4CC[C@@]3(C)[C@@H]2C1 [ALEURITOLIC ACID]	> 50 µM	Non-Toxic
CC(=O)O[C@H]1CC(=O)[C@]2(C)[C@H]3CC[C@]4(C)C(=CC[C@@]5(C(=O)O)CCC(C)(C)C[C@H]54)[C@]3(C)CC[C@H]2C1(C)C	> 50 µM	Non-Toxic
O=c1ccc2cc3c(cc2o1)O[C@@H](CO)[C@H](c1ccc(O)c(O)c1)O3	> 50 µM	Non-Toxic
CC1(C)CC[C@]2(C(=O)O)CC=C3[C@]4(C)CC[C@H]5C(C)(C)[C@@H](OC(=O)/C=C/c6ccc(O)cc6)CC(=O)[C@]5(C)[C@H]4CC[C@@]3(C)[C@@H]2C1	14 µM	Non-Toxic
CC1(COC(=O)/C=C\c2ccc(O)cc2)CC[C@]2(C(=O)O)CC=C3[C@]4(C)CC[C@H]5C(C)(C)C(=O)C=C[C@]5(C)[C@H]4CC[C@@]3(C)[C@@H]2C1 (stereo not given in full)	1.7 µM	Non-Toxic
CC1(C)CC[C@]2(C(=O)O)CC=C3[C@]4(C)CC[C@H]5C(C)(C)C(=O)CC[C@]5(C)[C@H]4CC[C@@]3(C)[C@@H]2C1	> 50 µM	Non-Toxic
O=c1ccc2cc3c(cc2o1)O[C@H](c1ccc(O)c(O)c1)[C@@H](CO)O3	13.8 µM	Non-Toxic
CC1(C)CC[C@]2(C(=O)O)CC=C3[C@]4(C)CC[C@H]5C(C)(C)[C@@H](O)CC(=O)[C@]5(C)[C@H]4CC[C@@]3(C)[C@@H]2C1	> 50 µM	Non-Toxic
CC(=O)O[C@H]1C[C@H](O)[C@]2(C)[C@H]3CC[C@]4(C)C(=CC[C@@]5(C(=O)O)CCC(C)(C)C[C@H]54)[C@]3(C)CC[C@H]2C1(C)C	> 50 µM	Non-Toxic
O=c1ccc2cc3c(cc2o1)O[C@H](CO)[C@@H](c1ccc(O)c(O)c1)O3	5.8 µM	Non-Toxic
COc1c2c(cc3ccc(=O)oc13)O[C@H](c1ccc(O)c(O)c1)[C@@H](CO)O2	11.8 µM	Non-Toxic
CC(=O)O[C@H]1CC[C@]2(C)[C@H]3CC[C@]4(C)C(=CC[C@@]5(C(=O)O)CCC(C)(C)C[C@H]54)[C@]3(C)CC[C@H]2C1(C)C [ACETYL ALEURITOLIC ACID]	> 50 µM	Non-Toxic
COc1c2c(cc3ccc(=O)oc13)O[C@@H](c1ccc(O)c(O)c1)[C@H](CO)O2	4.2 µM	Non-Toxic
CN(C)c1ccc(O)c2c1C[C@H]1C[C@H]3[C@H](N(C)C)C(O)=C(C(N)=O)C(=O)[C@@]3(O)C(O)=C1C2=O [MINOCYCLINE]	4.9 µM	–
COc1cc(/C=C/C(=O)O[C@H]2CC(=O)[C@]3(C)[C@H]4CC[C@]5(C)C(=CC[C@@]6(C(=O)O)CCC(C)(C)C[C@H]65)[C@]4(C)CC[C@H]3C2(C)C)ccc1O	15.3 µM	Non-Toxic
CC1(COC(=O)/C=C/c2ccc(O)cc2)CC[C@]2(C(=O)O)CC=C3[C@]4(C)CC[C@H]5C(C)(C)C(=O)C=C[C@]5(C)[C@H]4CC[C@@]3(C)[C@@H]2C1 (stereo not given in full)	2.7 µM	Non-Toxic
CC1(C)CC[C@]2(C(=O)O)CC=C3[C@]4(C)CC[C@H]5C(C)(C)[C@@H](OC(=O)/C=C/c6ccc(O)cc6)C[C@H](O)[C@]5(C)[C@H]4CC[C@@]3(C)[C@@H]2C1	46.5 µM	Non-Toxic
O=c1ccc2cc3c(cc2o1)O[C@@H](c1ccc(O)c(O)c1)[C@H](CO)O3	7.2 µM	Non-Toxic
